Measurements as given in ChEMBL document CHEMBL4371088, “Analysis of chain length, substitution patterns, and unsaturation of AM-404 derivatives as 20S proteasome stimulators” (Bioorg Med Chem Lett, 2019).

How the values were obtained:
20S proteasome = assay: Stimulation of human 20S proteasome using 11 amino acid FRET peptide as substrate measured every 2 mins over 1 hr by FRET assay; assay type: protein-complex assay
Method in brief: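 Purified human 20S core particle is incubated with an 11-residue reporter peptide carrying a FRET pair, with or without stimulator. The peptide hydrolysis rate is calculated and expressed as percent increase over the basal (unstimulated) rate. EC50 comes from concentration-response curves.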

[1] = target: 20S proteasome (Homo sapiens) (UniProt P49721+P20618+P28074+P28062+P28065+P28072+P25786+P25787+P25788+P25789+P28066+P60900+O14818+Q8TAA3+P40306+A5LHX3+P49720+P28070+Q99436); assay: Stimulation of human 20S proteasome at EC50 using 11 amino acid FRET peptide as substrate measured every 2 mins over 1 hr by FRET assay relative to control; assay type: protein-complex assay
Method in brief: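 Purified human 20S core particle incubated with an 11-residue reporter peptide carrying a FRET pair. Hydrolysis rate of the peptide is calculated with and without stimulator and expressed as percent increase over basal hydrolysis.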

HEK-293T [2] = assay: Cytotoxicity against HEK293T cells up to 50 uM after 16 hrs by Celltiter-Glo luminescence assay; assay type: cell-based; settings: human
Method in brief: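 HEK-293T cells exposed for 16 hrs to varying concentrations of stimulator before toxicity was assessed.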

HEK-293T [3] = assay: Cytotoxicity against HEK293T cells at 25 to 50 uM after 24 hrs by LDH assay; settings: human
[4] = Solubility of the compound in DMSO; assay type: physicochemical

| Structure (SMILES) | EC50 (20S proteasome) [µM] | Activity [1] [%] | Activity (HEK-293T [2]) | Activity (HEK-293T [3]) | solubility [4] |
| --- | --- | --- | --- | --- | --- |
| CCCCCCCC/C=C\CCCCC/C=C/C(=O)Nc1ccc(O)cc1 | 24 | 500 | Non-Toxic | Non-Toxic | – |
| CCCCCCCC/C=C\CCCCCCCC(=O)Nc1ccc(O)cc1 | 35 | 400 | Non-Toxic | Non-Toxic | – |
| CCCCCC/C=C\CCCCC/C=C/C(=O)O | – | – | – | – | Insoluble |
| CCCCC/C=C\C/C=C\C/C=C\C/C=C\CCCC(=O)Nc1ccc(O)cc1 | 28 | 1000 | Toxic | Non-Toxic | – |
| CCCCCCCC/C=C\CCCCC/C=C/C(=O)O | – | – | – | – | Insoluble |
